According to ChEMBL document CHEMBL3124905, “Isothiocoumarin-3-carboxylic acid derivatives: synthesis, anticancer and antitrypanosomal activity evaluation” (Eur J Med Chem, 2014):
Each block holds one compound with its values, some of them ahead of it.

Columns and labels:
[1] = Growth inhibition of human UO31 cells at 10 uM after 48 hrs by SRB assay; values are per cent of control; details: UO-31, 48 h
[2] = Growth inhibition of human […] cells at 10 uM after 48 hrs by SRB assay; assay type: functional; details: read-out: GI
Outline: (§1)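 NCI one-dose screen across roughly 60 human tumour cell lines. Cells were preincubated 24–48 h, then treated with a single 10−5 M concentration for 48 h. Growth was read with the SRB protein-binding dye and reported as percent growth versus untreated controls. Negative values indicate cell kill.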

CCRF-CEM [3] = experiment: Growth inhibition of human CCRF-CEM cells at 10 uM after 48 hrs by SRB assay; assay type: functional; details: read-out: GI
Outline: as §1

M14 = experiment: Growth inhibition of human M14 cells after 48 hrs by SRB assay; assay type: functional; details: M14, 48 h
Outline: (§2)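 NCI five-dose assay against the ~60-cell-line panel (nine cancer types). Tenfold dilutions from 10−4 to 10−8 M were used with continuous 48-h exposure and SRB absorbance readout. Percent growth was computed from time-zero, control and treated absorbances. GI50 is the concentration giving 50% lower net protein increase than controls. Values not reached are reported as beyond the tested range.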

[4] = Growth inhibition of human HOP92 cells after 48 hrs by SRB assay; assay type: functional; details: HOP-92, 48 h
Outline: as §2

PC-3 = experiment: Growth inhibition of human PC3 cells after 48 hrs by SRB assay; assay type: functional; details: PC-3, 48 h
Outline: as §2

NCI/ADR-RES = experiment: Growth inhibition of human NCI/ADR-RES cells after 48 hrs by SRB assay; assay type: functional; details: for TGI: read-out: pTGI (converted)
Outline: as §2

SF-268 = experiment: Anticancer activity against human SF268 cells assessed as cell growth at 100 uM after 48 hrs by SRB assay; assay type: functional; details: SF-268, 48 h, read-out: Activity
Outline: (§3)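 NCI one-dose primary screen on a three-line panel (breast MCF7, lung NCI-H460, CNS SF-268). Cells were inoculated and preincubated 24–48 h, then exposed to a single concentration of 10−4 M for 48 h. The endpoint was sulforhodamine B protein staining, and results are expressed as percent growth relative to untreated control cells. Negative values denote cytotoxicity.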

MDA-MB-231 = experiment: Growth inhibition of human MDA-MB-231/ATCC cells after 48 hrs by SRB assay; assay type: functional; details: MDA-MB-231, 48 h
Outline: as §2

[5] = Growth inhibition of human […] cells after 48 hrs by SRB assay; assay type: functional
Outline: as §2

HOP-62 = experiment: Growth inhibition of human HOP62 cells after 48 hrs by SRB assay; assay type: functional; details: HOP-62, 48 h
Outline: as §2

NCI-H460 [6] = experiment: Anticancer activity against human NCI-H460 cells assessed as cell growth at 100 uM after 48 hrs by SRB assay; assay type: functional; details: NCI-H460, 48 h, read-out: Activity
Outline: as §3

BT-549 = experiment: Growth inhibition of human BT549 cells after 48 hrs by SRB assay; assay type: functional; details: BT-549, 48 h
Outline: as §2

[7] = Acute toxicity in ip dosed white mouse; assay type: organism-based; details: in vivo
Outline: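 White male mice, 23-25 g, dosed intraperitoneally with compound dissolved in 0.9% NaCl saline plus 1-2 drops Polysorbate 80 (Tween-80). Solutions prepared immediately before use. Doses ranged 100-1000 mg/kg, testing 4 or 5 doses with 6 animals per dose. LD50 derived by the Litchfield-Wilcoxon method.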

LOX IMVI = experiment: Growth inhibition of human LOXIMVI cells after 48 hrs by SRB assay; assay type: functional
Outline: as §2

HCT-116 = experiment: Growth inhibition of human HCT116 cells after 48 hrs by SRB assay; assay type: functional; details: HCT-116, 48 h; for TGI: read-out: pTGI (converted)
Outline: as §2

KM12 = experiment: Growth inhibition of human KM12 cells after 48 hrs by SRB assay; assay type: functional; details: KM12, 48 h
Outline: as §2

MCF7 = experiment: Anticancer activity against human MCF7 cells assessed as cell growth at 100 uM after 48 hrs by SRB assay; assay type: functional; details: MCF7, 48 h, read-out: Activity
Outline: as §3

[8] = system: Trypanosoma brucei brucei; experiment: Antitrypanosomal activity against bloodstream form of Trypanosoma brucei brucei strain 90-13 assessed as inhibition of parasite growth at 1 ug/ml after 72 hrs by resazurin reduction test; assay type: functional; details: strain 90-13, 72 h
Outline: (§4)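 Trypanosoma brucei brucei 90-13 bloodstream forms, grown in HMI9 with 10% FCS at 37 °C under 5% CO2. Log-phase parasites were seeded at 10^5 cells/mL with or without inhibitor, with stocks prepared in DMSO. After 72 h, resazurin was added and fluorescence was read at 530/590 nm after a further 4 h. Percent growth inhibition was calculated versus drug-free parasites, with DMSO as control.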

U-251 = experiment: Growth inhibition of human U251 cells after 48 hrs by SRB assay; assay type: functional; details: U-251, 48 h; for TGI: read-out: pTGI (converted)
Outline: (§5)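 NCI ~60-cell-line five-dose screen. Cells were preincubated 24-48 h, then given compound at 10-fold dilutions from 10^-4 to 10^-8 M with 48 h continuous exposure. SRB protein stain was read by absorbance at time zero, in untreated control and with drug. GI50 was derived from [(Ti-Tz)/(C-Tz)]x100=50, TGI from Ti=Tz, and LC50 from [(Ti-Tz)/Tz]x100=-50.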

[9] = system: Trypanosoma brucei brucei; experiment: Antitrypanosomal activity against bloodstream form of Trypanosoma brucei brucei strain 90-13 assessed as inhibition of parasite growth at 10 ug/ml after 72 hrs by resazurin reduction test; assay type: functional; details: strain 90-13, 72 h
Outline: as §4

MOLT-4 = experiment: Growth inhibition of human MOLT4 cells after 48 hrs by SRB assay; assay type: functional; details: MOLT-4, 48 h
Outline: as §2

CCRF-CEM [10] = experiment: Growth inhibition of human CCRF-CEM cells after 48 hrs by SRB assay; assay type: functional
Outline: as §2

[11] = Growth inhibition of human 786-O cells after 48 hrs by SRB assay; assay type: functional; details: 786-0, 48 h
Outline: as §2

NCI-H23 = experiment: Growth inhibition of human NCI-H23 cells after 48 hrs by SRB assay; assay type: functional; details: NCI-H23, 48 h
Outline: as §2

NCI-H460 [12] = experiment: Growth inhibition of human NCI-H460 cells after 48 hrs by SRB assay; assay type: functional; details: NCI-H460, 48 h
Outline: as §2

SR = experiment: Growth inhibition of human SR cells after 48 hrs by SRB assay; assay type: functional
Outline: as §5

[13] = Growth inhibition of human SF539 cells after 48 hrs by SRB assay; assay type: functional; details: SF-539, 48 h
Outline: as §2

[14] = Growth inhibition of human OVCAR5 cells after 48 hrs by SRB assay; assay type: functional; details: OVCAR-5, 48 h
Outline: as §2

NCI-H522 = experiment: Growth inhibition of human NCI-H522 cells after 48 hrs by SRB assay; assay type: functional; details: NCI-H522, 48 h
Outline: as §2

UACC-62 = experiment: Growth inhibition of human UACC62 cells after 48 hrs by SRB assay; assay type: functional; details: UACC-62, 48 h
Outline: as §5

SF-295 = experiment: Growth inhibition of human SF295 cells after 48 hrs by SRB assay; assay type: functional; details: SF-295, 48 h
Outline: as §2

[15] = Growth inhibition of human […] cells after 48 hrs by SRB assay; assay type: functional
Outline: as §2

[16] = Growth inhibition of human RXF393 cells after 48 hrs by SRB assay; assay type: functional; details: RXF 393, 48 h
Outline: as §2

[17] = Growth inhibition of human HCC2998 cells after 48 hrs by SRB assay; assay type: functional; details: HCC 2998, 48 h
Outline: as §2

OVCAR-8 = experiment: Growth inhibition of human OVCAR8 cells after 48 hrs by SRB assay; assay type: functional; details: OVCAR-8, 48 h
Outline: as §2

A549 = experiment: Growth inhibition of human A549/ATCC cells after 48 hrs by SRB assay; assay type: functional; details: A549, 48 h
Outline: as §2

TK-10 = experiment: Growth inhibition of human TK10 cells after 48 hrs by SRB assay; assay type: functional; details: TK-10, 48 h
Outline: as §5

786-0 = experiment: Growth inhibition of human 786-0 cells after 48 hrs by SRB assay; assay type: functional; details: 786-0, 48 h
Outline: as §2

ACHN = experiment: Growth inhibition of human ACHN cells after 48 hrs by SRB assay; assay type: functional
Outline: as §2

Structure (SMILES): O=C(Nc1ccc(O)cc1)c1cc2ccccc2c(=O)s1
growth percent at 10 µM [1]: -62.1%
inhibition of growth at 10 µM [2]: -11%
inhibition of growth at 10 µM (CCRF-CEM [3]): -28%

Structure (SMILES): COc1ccc2cc(C(=O)Nc3cccc(C(F)(F)F)c3)sc(=O)c2c1OC
GI50 (M14): 7.76 µM
TGI (M14; read-out: pTGI (converted)): 20 µM
GI50 [4]: 3.02 µM
TGI ([4]; read-out: pTGI (converted)): 10 µM
GI50 (PC-3): 4.68 µM
TGI (PC-3; read-out: pTGI (converted)): 19.5 µM
GI50 (NCI/ADR-RES): 8.43 µM
TGI (NCI/ADR-RES): 21.9 µM
growth at 100 µM (SF-268): 49%
GI50 (MDA-MB-231): 2.09 µM
TGI (MDA-MB-231; read-out: pTGI (converted)): 5.37 µM
GI50 [5]: 2.04 µM
TGI ([5]; read-out: pTGI (converted)): 5.75 µM
GI50 (HOP-62): 5.37 µM
TGI (HOP-62; read-out: pTGI (converted)): 16.2 µM
growth at 100 µM (NCI-H460 [6]): 4%
GI50 (BT-549): 2.45 µM
TGI (BT-549; read-out: pTGI (converted)): 7.08 µM
LD50 [7]: 750 mg/kg
GI50 (LOX IMVI): 6.92 µM
TGI (LOX IMVI; read-out: pTGI (converted)): 21.9 µM
GI50 (HCT-116): 3.39 µM
TGI (HCT-116): 14.5 µM
GI50 (KM12): 9.55 µM
TGI (KM12; read-out: pTGI): > 100 µM
growth at 100 µM (MCF7): 45%
inhibition at 1 µg/mL [8]: -9.98%
GI50 (U-251): 3.16 µM
TGI (U-251): 11 µM
inhibition at 10 µg/mL [9]: 5.46%
GI50 (MOLT-4): 5.62 µM
TGI (MOLT-4; read-out: pTGI (converted)): 25.7 µM
GI50 (CCRF-CEM [10]): 12 µM
TGI (CCRF-CEM [10]; read-out: pTGI (converted)): 91.2 µM
GI50 [11]: 3.39 µM
TGI ([11]; read-out: pTGI (converted)): 12.3 µM
GI50 (NCI-H23): 6.46 µM
TGI (NCI-H23; read-out: pTGI (converted)): 18.6 µM
GI50 (NCI-H460 [12]): 5.37 µM
TGI (NCI-H460 [12]; read-out: pTGI): > 100 µM

Structure (SMILES): Cc1cc(NC(=O)c2cc3ccccc3c(=O)s2)no1
GI50 (SR): 0.339 µM
TGI (SR; read-out: pTGI (converted)): > 100 µM
GI50 [13]: 30.2 µM
TGI ([13]; read-out: pTGI (converted)): > 100 µM
growth at 100 µM (SF-268): 86%
growth at 100 µM (NCI-H460 [6]): 31%
growth at 100 µM (MCF7): 85%

GI50 (NCI-H522): 18.2 µM
GI50 (HCT-116): 14.1 µM
GI50 (OVCAR-8): 12.3 µM
GI50 (A549): 18.6 µM
GI50 (786-0): 11.5 µM
GI50 (U-251): 5.5 µM
GI50 (ACHN): 7.08 µM
Structure (SMILES): COc1ccc2cc(C(=O)Nc3ccc(F)cc3)sc(=O)c2c1OC
GI50 [14]: 18.6 µM
TGI ([14]; read-out: pTGI (converted)): 61.7 µM
TGI (NCI-H522; read-out: pTGI (converted)): 70.8 µM
GI50 (UACC-62): 19.5 µM
TGI (UACC-62; read-out: pTGI (converted)): 52.5 µM
GI50 (NCI/ADR-RES): 12.6 µM
TGI (NCI/ADR-RES): > 100 µM
growth at 100 µM (SF-268): 60%
GI50 (SF-295): 18.2 µM
TGI (SF-295; read-out: pTGI (converted)): 51.3 µM
GI50 [15]: 6.76 µM
TGI ([15]; read-out: pTGI (converted)): 22.9 µM
GI50 [16]: 10.7 µM
TGI ([16]; read-out: pTGI (converted)): 33.9 µM
growth at 100 µM (NCI-H460 [6]): 11%
GI50 [17]: 14.1 µM
TGI ([17]; read-out: pTGI (converted)): 49 µM
TGI (HCT-116): 40.7 µM
TGI (OVCAR-8; read-out: pTGI (converted)): 67.6 µM
TGI (A549; read-out: pTGI): > 100 µM
GI50 (TK-10): 15.1 µM
TGI (TK-10; read-out: pTGI (converted)): 33.1 µM
growth at 100 µM (MCF7): 55%
TGI (786-0; read-out: pTGI (converted)): 41.7 µM
TGI (U-251): 20.4 µM
TGI (ACHN; read-out: pTGI (converted)): 26.9 µM
